Screening results as filed in PubChem.
The list is not random: actives were taken first. Their share in the collection is about 2.3%.
C2C12 statin – suppression of simvastatin myotoxicity; C2C12 myotubes + simvastatin, ATP luminescence, 48 h; scaled: DMSO 0, geranylgeraniol control 100; rescue of ATP level, % at 7.49 µM; 330,000 compounds, 0.78% hits;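 active = mean ATP rescue above about 67%, or every replicate alone reaching that limit, limit read from the data, passing the limit was not always enough; inconclusive = no clear call, values can overlap the other calls; inactive = mean under the limit and some replicate under it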;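 also: myotubes were challenged with 10 µM simvastatin during compound exposure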
ERp5 inh – ERp5 (human) disulfide isomerase inhibition | AID 651711 | 350,000 compounds, 0.05% hits | ERp5 insulin aggregation, absorbance 650 nm, 90 min | Q15084 | inhibition, % at 9.99 µM;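 active = mean replicate inhibition above about 25%, with every replicate also reaching it, limit read from the data, passing the limit was not always enough; inconclusive = only one of those two criteria met; inactive = neither criterion met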
Target sequence (Q15084 whole entry, looked up): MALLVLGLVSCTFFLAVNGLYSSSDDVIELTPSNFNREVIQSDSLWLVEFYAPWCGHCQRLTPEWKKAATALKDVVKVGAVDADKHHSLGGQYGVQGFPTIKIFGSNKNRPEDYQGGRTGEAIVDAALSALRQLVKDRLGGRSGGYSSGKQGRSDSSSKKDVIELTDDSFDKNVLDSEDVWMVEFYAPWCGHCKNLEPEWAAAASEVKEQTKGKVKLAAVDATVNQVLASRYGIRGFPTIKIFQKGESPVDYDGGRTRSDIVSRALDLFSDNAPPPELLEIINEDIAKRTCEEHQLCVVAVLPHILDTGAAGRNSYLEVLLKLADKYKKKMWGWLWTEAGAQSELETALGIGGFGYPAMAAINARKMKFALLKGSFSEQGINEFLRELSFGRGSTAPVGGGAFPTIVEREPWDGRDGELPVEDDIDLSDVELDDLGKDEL
PDI turbidity – PDI (human) enzyme inhibition; PDI insulin aggregation turbidity, A650, 90 min; 350,000 compounds, 0.052% hits; inhibition, % at 10 µM; P07237; AID 588391;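 active = mean inhibition across replicates of 30% or more, whatever share of single replicates reach that level; inconclusive = mean inhibition below 30% while every single replicate reaches 30%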
CFTR F508del cor – correctors of CFTR F508del function in bronchial epithelial cells; activity (quench increase), % at 7.58 µM; 350,000 compounds, 0.36% hits; CFBE cells, YFP halide quenching; stimulated with forskolin plus potentiator P3; % fluorescence drop versus neutral controls; AID 720511;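 active = mean added fluorescence quench of at least 8% versus neutral control, with both replicates also reaching 8%; inconclusive = only one of the mean or replicate conditions met; inactive = mean below 8% and not both replicates reaching 8%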;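 also: cells transiently co-express mutant CFTR-F508del with the halide-sensitive YFP; corrector assay measuring rescue of mutant channel to the surface after 24 h compound exposure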
DENV2 CPE – inhibitors of DENV2 cytopathic effect. CPE inhibition, % at 9.99 µM. DENV2-infected cells, cytopathic effect rescue, plate reader. 350,000 compounds, 1.7% hits; in the data active = CPE inhibition above about 20%, passing the limit was not always enough; inconclusive = no clear call, values can overlap the other calls; tested in BHK-21 cells
Cneo AK release – Cryptococcus neoformans lysis via adenylate kinase release. C. neoformans lysis, adenylate kinase release luminescence, 4 h; normalised: neutral wells 0, clomiphene wells 100. lysis activity, % at 15 µM. 360,000 compounds, 0.2% hits. AID 651654;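 active = mean lysis activity across replicates of at least 80%, whatever share of replicates individually reach that level; inactive = mean lysis activity below 80%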
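Test system: log-phase Cryptococcus neoformans yeast cells. Input: 5 × 10^6 yeast cells/mL. Medium: fresh YPD growth medium. Doses: single dose. Incubation: static 4 h at 37 °C with compound, 1 h detection. Measured by: luminescent adenylate kinase detection reagent. Read-out: signal increase indicating cell lysis. Benchmarks: Clomiphene.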
Numbers stand for hits; 0 = inactive; ? = inconclusive; - = no result shown.

SMILES	C2C12 statin	ERp5 inh	PDI turbidity	CFTR F508del cor	DENV2 CPE	Cneo AK release
Cc1nn(CC(=O)NCCc2cccs2)c(=O)c2nn(-c3ccccc3)c(C)c12	0	0	0	0	0	0
C#CCOCCOCCOCCNc1nc(N2CCN(C(=O)[C@H](CCCN=C(N)N)n3cc(C(N)[C@@H](C)CC)nn3)CC2)nc(N2CCN(C(=O)[C@H](CC(N)=O)n3cc([C@@H](N)C(C)C)nn3)CC2)n1 (stereo not given in full)	0	0	0	0	37	0
CCc1c(C)nc(N2CCN(c3ccc(F)cc3)CC2)[nH]c1=O	0	0	0	0	0	0
CC(C)NC(=O)Nc1ccc2c(c1)C(=O)N([C@H](C)CO)C[C@H](C)[C@@H](CN(C)CC1CC1)OCCCC[C@H](C)O2	0	0	-	0	?	0
COCC(=O)Nc1ccc2c(c1)OC[C@@H](C)N(C(=O)c1ccccc1)C[C@H](C)[C@H](OC)CN(C)C2=O	-	-	-	0	0	-
CCC(=O)NC(=S)Nc1ccccc1OC	133.1	-	0	-	-	0
C[C@H](CO)N1C[C@H](C)[C@H](CN(C)S(=O)(=O)c2cccs2)Oc2ccc(NC(=O)C3CC3)cc2C1=O	0	0	-	0	0	0
COCC(=O)N1C[C@H](C)[C@H](OC)CN(C)C(=O)c2ccc(NC(=O)NC(C)C)cc2OC[C@@H]1C	0	0	-	0	0	80.2
CCOC(=O)C1=CN(Cc2cccc(Br)c2)S(=O)(=O)N(C)C1C (stereo not given)	0	0	0	0	37	0
C[C@@H]1CN([C@H](C)CO)C(=O)c2cc(-c3ccccc3F)cnc2O[C@H]1CN(C)C	0	0	-	0	?	0
c1ccc2c(C(c3nnnn3-c3ccc4c(c3)OCCO4)N3CCCC3)ccnc2c1 (stereo not given)	-	0	-	0	0	-
CC=Cc1ccc2n(c1=O)C[C@H]1[C@H](CO)[C@@H](C(=O)NCc3ccccc3)[C@@H]2N1CC (mixture of isomers)	0	0	-	0	0	0
C[C@H]1CN([C@@H](C)CO)S(=O)(=O)c2ccc(C#CC3CC3)cc2O[C@@H]1CN(C)Cc1ccccc1	0	0	-	0	0	0
O=C(C[C@H]1CC[C@H]2[C@@H](COC[C@@H](O)CN2Cc2ccc(Oc3ccccc3)cc2)O1)Nc1nccs1	0	0	-	0	0	0
CCC(=O)N1CCN(c2ccc(NC(=O)c3ccc([N+](=O)[O-])o3)cc2)CC1	-	0	0	0	0	-
C[C@H](CO)N1C[C@H](C)[C@@H](CN(C)CC2CCCCC2)Oc2ccc(NC(=O)C3CCCCC3)cc2C1=O	0	0	-	0	23	0
Fc1ccc(NC(=S)N/N=C/c2ccc(F)c(F)c2)cc1	-	0	0	0	0	-
CNC(=O)C[C@H]1CC[C@@H]2[C@H](COc3ccc(NC(=O)c4cscn4)cc3C(=O)N2C)O1	0	-	-	0	29.3	0
C[C@@H]1CN([C@@H](C)CO)C(=O)Cc2cc(NC(=O)Nc3ccc(C(F)(F)F)cc3)ccc2O[C@H]1CN(C)C(=O)Nc1ccccc1	0	0	-	9.3	0	0
O=C(C[C@H]1C[C@H]2c3cc(NC(=O)C4CCC4)ccc3O[C@H]2[C@@H](CO)O1)NC1CCCCC1	0	-	-	0	-	-
Cc1ccc(NC(=O)c2cc(Cl)nc3ccccc23)cc1	0	-	0	-	-	0
CN(C)C(=O)c1ccc(-c2ccc([C@@H]3[C@@H](CO)N(C(=O)C4CCCC4)[C@H]3C#N)cc2)cc1	0	0	-	0	29	0
COc1ccc(-c2cc(N)n(S(=O)(=O)c3ccc(C)cc3)n2)c(OC)c1	0	0	0	0	22	0
CC(C)CC#Cc1ccc2c(c1)O[C@@H](CN(C)S(=O)(=O)c1cccc(F)c1)[C@@H](C)CN([C@H](C)CO)S2(=O)=O	0	0	-	0	0	0
CSc1nnc(-c2ccccc2)c(=O)[nH]1	97	-	0	-	-	0
SMILES	C2C12 statin	ERp5 inh	PDI turbidity	CFTR F508del cor	DENV2 CPE	Cneo AK release
COCC(=O)N1C[C@@H](C)[C@@H](OC)CN(C)C(=O)c2ccc(NC(=O)NC(C)C)cc2OC[C@@H]1C	0	0	-	0	0	0
COc1ccc(C(=O)NCC(c2ccco2)N2CCc3ccccc32)cc1 (stereo not given)	0	0	0	12.5	0	-
C[C@H](O)C#Cc1ccc2c(c1)O[C@H](CN(C)C(=O)CN(C)C)[C@@H](C)CN([C@H](C)CO)S2(=O)=O	0	0	-	0	23.9	0
COc1ccc2c3c([nH]c2c1)[C@@H](CO)N(S(C)(=O)=O)CC31CN(C(=O)Cc2cccnc2)C1	-	-	-	0	0	-
COCc1nc2ccccc2n1CCCOc1ccccc1	127.4	-	0	-	-	0
CCc1ccc(-c2nc(CSCC(=O)N3CCN(c4ncccn4)CC3)c(C)o2)cc1	0	0	0	0	87	0
O=S1(=O)CCN2C(c3ccc4c(c3)CCCC4)=CSC2=N1	0	-	0	-	-	0
C/C=C/c1ccc([C@@H]2[C@H](CO)N(C(=O)c3cnccn3)C23CN(C(=O)C2CC2)C3)cc1	-	0	-	0	24	-
Cc1ccc(-n2nc3c(=O)n(CC(=O)NCc4cccs4)nc(C)c3c2C)cc1	0	-	0	0	54	0
C[C@H]1CCCCO[C@@H](CN(C)C(=O)CCCN(C)C)[C@@H](C)CN([C@@H](C)CO)C(=O)c2cc(NS(=O)(=O)c3ccc(F)cc3)ccc2O1	-	0	-	0	0	0
CSc1nncn1/N=C/c1ccc2c(c1)OCO2	106	-	0	-	-	0
COc1ccccc1NC(=O)N1CC(=O)N2[C@H](C1)[C@H](c1ccc(C#CC3CC3)cc1)[C@@H]2CO	-	0	-	0	0	-
COc1ccc(NC(=O)Nc2ccc3c(c2)C(=O)N([C@H](C)CO)C[C@H](C)[C@H](CN(C)C(=O)NC(C)C)OCCCC[C@@H](C)O3)cc1	-	0	-	0	0	0
COc1ccccc1CNC(=O)C[C@@H]1C[C@@H]2c3cc(NC(=O)Nc4ccccc4F)ccc3O[C@@H]2[C@H](CO)O1	0	0	-	0	-	103
CN(C)C(=O)c1cccc(-c2ccc3c(c2)[C@@H]2[C@@H](CCN2Cc2ccccc2F)[C@H](CO)N3)c1	0	-	-	0	0	0
CCN1[C@@H]2Cn3c(ccc(/C=C/c4ccccc4)c3=O)[C@H]1[C@@H](C(=O)NC1Cc3ccccc3C1)[C@@H]2CO	-	0	-	0	32.1	-
COc1ccc(CN(C)C[C@@H]2Oc3ccc(NC(=O)C4CC4)cc3C(=O)N([C@H](C)CO)C[C@H]2C)cc1	0	?	-	0	-	105.6
COc1ccc(C(=O)Nc2ccccc2C(=O)NC(Cc2ccc(O)cc2)C(=O)NNC(=O)c2ccccc2Cl)cc1 (stereo not given)	111.8	-	0	-	-	0
